Source: ChEMBL document CHEMBL1165892, “Cell cycle disruption and apoptotic activity of 3-aminothiazolo[3,2-a]benzimidazole-2-carbonitrile and its homologues” (2010)
The source made the active and inactive calls. No cut-off for these calls is given here.

Key:
MDA-MB-231 [1] = assay: Cell cycle arrest in human MDA-MB-231 cells assessed as accumulation at G2/M phase at 100 uM after 72 hrs using propidium staining by flow cytometry; type: functional
Method in brief: (§1)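 MDA-MB-231 cells were grown in RPMI 1640 with 100 ml/l FBS, 100 U/ml penicillin and 100 U/ml streptomycin. They were seeded in 60 mm dishes and held 24 h at 37 °C in humidified 50 ml/l CO₂. Cells were exposed for 24, 48 or 72 h, then resuspended in 50 mM Na citrate with propidium iodide for 30 min. DNA content was read by flow cytometry and phase percentages derived from histograms. Data are representative of three independent experiments.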

MDA-MB-231 [2] = assay: Induction of apoptosis in human MDA-MB-231 cells at 100 uM after 24 hrs using annexin V staining by flow cytometry; type: functional
Method in brief: (§2)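 MDA-MB-231 cells were cultured in RPMI 1640 with 100 ml/l FBS and penicillin/streptomycin, then exposed for 24, 48 or 72 h. Harvested cells were stained with annexin V-FITC plus PI using a commercial kit per the manufacturer. Flow cytometry read emission at 530 and […], 10,000 cells per determination. Quadrants scored normal, early apoptotic, late apoptotic and necrotic cells. Results are representative of three experiments.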

MDA-MB-231 [3] = assay: Induction of apoptosis in human MDA-MB-231 cells at 100 uM after 72 hrs using annexin V staining by flow cytometry; type: functional; method in brief: as §2
MDA-MB-231 [4] = assay: Cell cycle arrest in human MDA-MB-231 cells assessed as accumulation at G2/M phase at 100 uM after 48 hrs using propidium staining by flow cytometry; type: functional; method in brief: as §1
MDA-MB-231 [5] = assay: Cell cycle arrest in human MDA-MB-231 cells assessed as accumulation at G2/M phase at 100 uM after 24 hrs using propidium staining by flow cytometry; type: functional; method in brief: as §1
MDA-MB-231 [6] = assay: Induction of apoptosis in human MDA-MB-231 cells at 100 uM using annexin V staining by flow cytometry; type: functional, cell-based; details: TDE = time-dependent effect; method in brief: as §2
MDA-MB-231 [7] = assay: Cell cycle arrest in human MDA-MB-231 cells assessed as accumulation at S phase at 100 uM after 24 to 72 hrs using propidium staining by flow cytometry; type: functional, cell-based; method in brief: as §1
MDA-MB-231 [8] = assay: Antiproliferative activity against human MDA-MB-231 cells at 100 uM after 48 hrs
MDA-MB-231 [9] = assay: Induction of apoptosis in human MDA-MB-231 cells at 100 uM after 48 hrs using annexin V staining by flow cytometry; type: functional; method in brief: as §2
MDA-MB-231 [10] = assay: Cell cycle arrest in human MDA-MB-231 cells decrease of cells at G1 phase at 100 uM after 24 to 72 hrs using propidium staining by flow cytometry; type: functional, cell-based; method in brief: as §1

With CC(=O)Nc1c(C#N)sc2nc3ccccc3n12 the Activity (MDA-MB-231 [1]) was 45.79%, the Activity (MDA-MB-231 [2]) was 23.77% and the Activity (MDA-MB-231 [3]) was 80%. The Activity (MDA-MB-231 [4]) was 46.22%, the Activity (MDA-MB-231 [5]) was 42% and the Activity (MDA-MB-231 [6]) was “tde”. For the same molecule, the Activity (MDA-MB-231 [7]) was “Active”, the Activity (MDA-MB-231 [8]) was “Active” and the Activity (MDA-MB-231 [9]) was 54.59%. For the same molecule, the Activity (MDA-MB-231 [10]) was “Active”.
